Laboratory results taken from publication PMC3060938 (Clinical cancer research : an official journal of the …, 2011).
Several values for one entry are separate records, joined by “and”; a condition that tells them apart may be missing. Identical values can stand only once.

How the values were obtained:
[1] = Phase I dose escalation of weekly IV 17-DMAG: toxicity; assay type: in vivo, human
Procedure, shortened: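 Weekly 1-h IV infusion, continuous, in 4-week cycles, of drug diluted to 0.1-1.0 mg/mL in 0.9% saline or 5% dextrose. Accelerated titration escalation from 2.5 mg/m2, up to 106 mg/m2. AEs graded by NCI-CTCAE v3.0. DLT assessed over the first 28 days. Cohorts expanded to 6 after DLT. MAD defined as ≥2/6 with DLT; MTD as the prior level with ≤1/6.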

[2] = Plasma pharmacokinetics of 17-DMAG by HPLC-MS, non-compartmental analysis; assay type: in vivo, human
Procedure, shortened: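 Sampled in course 1: pre-dose, at 30 and 60 min into the 1-h infusion, then 5 min to 96 h after infusion end. Heparinised blood held on ice, spun 252g for 5 min at 4°C, plasma kept at −80°C. Drug measured by validated HPLC-MS. Non-compartmental analysis with constant infusion input. Dose proportionality of AUC and Cmax assessed by linear regression.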

[3] = test system: HSP90; assay: Western blotting of HSP72, CDK4 and LCK in patients' PBMC; assay type: in vivo, human
Procedure, shortened: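 Blood drawn pre-dose, at end of infusion and 1, 8, 24, 48 and 96 h post-dose, plus 24 h after the fifth weekly infusion. PBMC isolated by Ficoll-Hypaque and stored at −80°C. Lysates blotted for HSP72, CDK4 and LCK, with GAPDH as loading control. Each time-point visually compared with pre-treatment and scored 0-5 against a positive control.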

[4] = test system: HSP72; assay: HSP72 in PBMC and plasma by ELISA; assay type: in vivo, human
Procedure, shortened: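 Human patients with advanced solid tumours received a weekly 1-h IV infusion of the test compound, given at 0.1-1.0 mg/mL in 0.9% saline or 5% dextrose. Blood was drawn pre-dose and 24 h post-dose. PBMC were Ficoll-Hypaque separated and stored at −80 °C. HSP72 was measured in PBMC (fmole/μg protein) and plasma (fmole/ml). Each cohort's mean change was compared with the first cohort's by one-tailed t-test (p ≤ 0.05).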

[5] = test system: HSP90; assay: Western blotting of HSP72, CDK4 and ERBB2 in paired tumor biopsies; assay type: in vivo, human
Procedure, shortened: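 Tumour biopsies were taken before and 24 h after the first weekly 1-h IV dose, snap frozen and stored at −80 °C; five paired biopsies per cohort were planned. Lysates were western blotted for HSP72, CDK4 and ERBB2, with GAPDH loading control and HT29 positive control. Each band was scored 0-5 against pre-treatment; a one-point change counted. Signature: HSP72 induction plus CDK4 and/or ERBB2 depletion. Two blinded assessors verified results.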

[6] = test system: advanced solid tumors; assay: Tumor response; assay type: in vivo, human
[7] = test system: NCI 60 human tumor cell line panel; details: read-out: Mean IC50, no reference given; cited from earlier work

Structure (SMILES): CO[C@H]1/C=C\C=C(/C)C(=O)NC2=CC(=O)C(NCCN(C)C)=C(C[C@@H](C)C[C@H](OC)[C@H](O)[C@@H](C)/C=C(\C)[C@@H]1OC(N)=O)C2=O [17-DMAG, 17-dimethylaminoethylamino-17-demethoxygeldanamycin]
- Treatment related death ([1]; 106mg/m^2): one treatment related death
- Patients with dose limiting toxicity (DLT) ([1]; 106 mg/m^2 weekly IV): 2/4
- ALP (hepatic), adverse events related to 17-DMAG ([1]; Grade 1): 2
- ALT (hepatic), adverse events related to 17-DMAG ([1]; Grade 1): 2
- AST (hepatic), adverse events related to 17-DMAG ([1]; Grade 1): 4
- Alopecia, adverse events related to 17-DMAG ([1]; Grade 1): 2
- Anorexia, adverse events related to 17-DMAG ([1]; Grade 1): 1
- Blurred vision, adverse events related to 17-DMAG ([1]; Grade 1): 2
- Dehydration, adverse events related to 17-DMAG ([1]; Grade 1): 1
- Depression, adverse events related to 17-DMAG ([1]; Grade 1): 1
- Diarrhea, adverse events related to 17-DMAG ([1]; Grade 1): 5
- Dizziness, adverse events related to 17-DMAG ([1]; Grade 1): 1
- Dry eye, adverse events related to 17-DMAG ([1]; Grade 1): 1
- Dry mouth, adverse events related to 17-DMAG ([1]; Grade 1): 3
- Eosinophilia, adverse events related to 17-DMAG ([1]; Grade 1): 1
- Fever, adverse events related to 17-DMAG ([1]; Grade 1): 2
- Hand foot syndrome, adverse events related to 17-DMAG ([1]; Grade 1): 1
- Heartburn, adverse events related to 17-DMAG ([1]; Grade 1): 1
- High protein, adverse events related to 17-DMAG ([1]; Grade 1): 1
- Hypergylcaemia, adverse events related to 17-DMAG ([1]; Grade 1): 2
- Hypertension, adverse events related to 17-DMAG ([1]; Grade 1): 3
- Hyperuricaemia, adverse events related to 17-DMAG ([1]; Grade 1): 1
- Hypocalcaemia, adverse events related to 17-DMAG ([1]; Grade 1): 1
- Hypokalaemia, adverse events related to 17-DMAG ([1]; Grade 1): 2
- Hyponatraemia, adverse events related to 17-DMAG ([1]; Grade 1): 3
- Limb edema, adverse events related to 17-DMAG ([1]; Grade 1): 2
- Low eosinophils, adverse events related to 17-DMAG ([1]; Grade 1): 1
- Low hematocrit, adverse events related to 17-DMAG ([1]; Grade 1): 1
- Low red cell count, adverse events related to 17-DMAG ([1]; Grade 1): 1
- Low urea, adverse events related to 17-DMAG ([1]; Grade 1): 1
- Lymphopenia, adverse events related to 17-DMAG ([1]; Grade 1): 2
- Muscle spasm, adverse events related to 17-DMAG ([1]; Grade 1): 1
- Nausea, adverse events related to 17-DMAG ([1]; Grade 1): 5
- Neuropathy, adverse events related to 17-DMAG ([1]; Grade 1): 1
- Nightmares, adverse events related to 17-DMAG ([1]; Grade 1): 1
- Ocular surface disease, adverse events related to 17-DMAG ([1]; Grade 1): 2
- Oliguria, adverse events related to 17-DMAG ([1]; Grade 1): 1
- Pain, Abdomen, adverse events related to 17-DMAG ([1]; Grade 1): 1
- Pain, Headache, adverse events related to 17-DMAG ([1]; Grade 1): 1
- Pain, Joint, adverse events related to 17-DMAG ([1]; Grade 1): 5
- Pain, Limb, adverse events related to 17-DMAG ([1]; Grade 1): 1
- Pain, Myalgia, adverse events related to 17-DMAG ([1]; Grade 1): 2
- Proteinuria, adverse events related to 17-DMAG ([1]; Grade 1): 3
- Raised CK, adverse events related to 17-DMAG ([1]; Grade 1): 1
- Raised amylase, adverse events related to 17-DMAG ([1]; Grade 1): 1
- Raised bilirubin (hepatic), adverse events related to 17-DMAG ([1]; Grade 1): 1
- Raised leucocytes, adverse events related to 17-DMAG ([1]; Grade 1): 1
- Raised neutrophils, adverse events related to 17-DMAG ([1]; Grade 1): 2
- Rash, adverse events related to 17-DMAG ([1]; Grade 1): 1
- Sinus tachycardia, adverse events related to 17-DMAG ([1]; Grade 1): 1
- Thrombocytopenia, adverse events related to 17-DMAG ([1]; Grade 1): 3
- Vivid dreams, adverse events related to 17-DMAG ([1]; Grade 1): 1
- Voice change, adverse events related to 17-DMAG ([1]; Grade 1): 1
- Vomiting, adverse events related to 17-DMAG ([1]; Grade 1): 2
- Weight loss, adverse events related to 17-DMAG ([1]; Grade 1): 1
- ALP (hepatic), adverse events related to 17-DMAG ([1]; Grade 2): 1
- ALT (hepatic), adverse events related to 17-DMAG ([1]; Grade 2): 1
- Anorexia, adverse events related to 17-DMAG ([1]; Grade 2): 1
- Blurred vision, adverse events related to 17-DMAG ([1]; Grade 2): 2
- Diarrhea, adverse events related to 17-DMAG ([1]; Grade 2): 1
- Dry eye, adverse events related to 17-DMAG ([1]; Grade 2): 2
- Eye (herpes simplex), adverse events related to 17-DMAG ([1]; Grade 2): 1
- Fatigue, adverse events related to 17-DMAG ([1]; Grade 2): 2
- Fever, adverse events related to 17-DMAG ([1]; Grade 2): 1
- Keratitis, adverse events related to 17-DMAG ([1]; Grade 2): 2
- Nausea, adverse events related to 17-DMAG ([1]; Grade 2): 1
- Pain, Joint, adverse events related to 17-DMAG ([1]; Grade 2): 2
- Vomiting, adverse events related to 17-DMAG ([1]; Grade 2): 4
- ALT (hepatic), adverse events related to 17-DMAG ([1]; Grade 3): 1
- AST (hepatic), adverse events related to 17-DMAG ([1]; Grade 3): 1
- Acidosis, adverse events related to 17-DMAG ([1]; Grade 3): 1
- Creatinine, adverse events related to 17-DMAG ([1]; Grade 3): 1
- Dehydration, adverse events related to 17-DMAG ([1]; Grade 3): 1
- Diarrhea, adverse events related to 17-DMAG ([1]; Grade 3): 1
- Fatigue, adverse events related to 17-DMAG ([1]; Grade 3): 1
- Hyponatraemia, adverse events related to 17-DMAG ([1]; Grade 3): 1
- Lymphopenia, adverse events related to 17-DMAG ([1]; Grade 3): 1
- Thrombocytopenia, adverse events related to 17-DMAG ([1]; Grade 3): 1
- γGT (hepatic), adverse events related to 17-DMAG ([1]; Grade 3): 1
- AST (hepatic), adverse events related to 17-DMAG ([1]; Grade 4): 1
- Hypotension, adverse events related to 17-DMAG ([1]; Grade 4): 1
- Renal failure, adverse events related to 17-DMAG ([1]; Grade 5): 1
- Tolerability ([1]; doses ≤ 80mg/m^2): well tolerated
- Maximum tolerated dose (MTD) ([1]; weekly IV, patients with advanced solid tumors): 80 mg/m^2
- Recommended Phase II dose ([1]; weekly, IV): 80 mg/m^2
- Half life ([2]; dose 40.0 mg/m^2, 1 hr IV infusion, 3 patients): 21.5 ± 4.3 (19.7) hr
- Half life ([2]; dose 80.0 mg/m^2, 1 hr IV infusion, 8 patients): 27.8 ± 7.1 (25.4) hr
- Cmax ([2]; human, intravenous, 80 mg/m2): 2680 nM
- Vd ([2]; human, intravenous, 80 mg/m2): 385 L
- clearance ([2]; human, intravenous, 80 mg/m2): 315 mL/min
- AUC ([2]; human, iv, 2.5 mg/m^2): 0.581 ± 0.236 µM·h
- Cmax ([2]; human, iv, 2.5 mg/m^2): 64.1 ± 19.7 nM
- clearance ([2]; human, iv, 2.5 mg/m^2): 218 mL/min
- half-life ([2]; human, iv, 2.5 mg/m^2): 25.2 ± 12.9 h
- AUC ([2]; human, iv, 5 mg/m^2): 0.864 ± 0.651 µM·h
- Cmax ([2]; human, iv, 5 mg/m^2): 85.4 ± 55.2 nM
- clearance ([2]; human, iv, 5 mg/m^2): 858 mL/min
- half-life ([2]; human, iv, 5 mg/m^2): 18.4 ± 7.5 h
- AUC ([2]; human, iv, 20 mg/m^2): 3.73 ± 2.04 µM·h
- Cmax ([2]; human, iv, 20 mg/m^2): 480 ± 176 nM
- clearance ([2]; human, iv, 20 mg/m^2): 345 mL/min
- half-life ([2]; human, iv, 20 mg/m^2): 28.7 ± 14.2 h
- AUC ([2]; human, iv, 40 mg/m^2): 6.51 ± 3.22 µM·h
- Cmax ([2]; human, iv, 40 mg/m^2): 957 ± 248 nM
- clearance ([2]; human, iv, 40 mg/m^2): 322 mL/min
- AUC ([2]; human, iv, 80 mg/m^2): 12.7 ± 2.87 µM·h
- Cmax ([2]; human, iv, 80 mg/m^2): 2680 ± 1320 nM
- clearance ([2]; human, iv, 80 mg/m^2): 315 mL/min
- AUC ([2]; human, iv, 106 mg/m^2): 32.3 ± 16.3 µM·h
- Cmax ([2]; human, iv, 106 mg/m^2): 3750 ± 1370 nM
- clearance ([2]; human, iv, 106 mg/m^2): 213 mL/min
- half-life ([2]; human, iv, 106 mg/m^2): 24.7 ± 1.8 h
- Dose at which transient HSP72 induction (< 24 hours) was detected in PBMCs [3]: ≥ 5 mg/m^2
- Dose at which CDK4 depletion was demonstrated in PBMC ([3]; some patients): ≥ 80 mg/m^2
- Mean plasma HSP72 change between dose levels ([4]; 24 hours after 17-DMAG, compared with first dose cohort): did not differ
- Dose at which HSP72 induction was detected in PBMC ([4]; ELISA (DELFIA), 24 hours after 17-DMAG): ≥ 20 mg/m^2
- Mean HSP72 plasma level post 17-DMAG ([4]; all other patients (without DLT)): 86 ± 140 fmol/mL
- Highest HSP72 plasma levels post 17-DMAG ([4]; the 2 patients with DLT (106 mg/m^2), individual values): 1250 fmol/mL and 5610 fmol/mL
- HSP90 inhibition in tumor ([5]; 106 mg/m^2, single set of samples): confirmed
- Patients with HSP90 inhibition detected in tumor ([5]; 24 hrs after 80mg/m^2): 3/5
- Tumors with HSP72 induced ([5]; 24 hrs after 80mg/m^2): 4/5
- Tumors with client protein depletion (CDK4 or ERBB2) ([5]; 24 hrs after 80mg/m^2): 3/5
- Time on treatment before PD ([6]; patient with CRPC and complete response, 5mg/m^2 escalated to 20mg/m^2): 124 weeks
- Best tumor response ([6]; patient with CRPC, 5mg/m^2 escalated to 20mg/m^2, confirmed by CT and PSA): complete response
- Time on study with stable disease ([6]; patient with CRPC, 20mg/m^2): 59 weeks
- Time on study with stable disease ([6]; patient with chondrosarcoma, 5mg/m^2 escalated to 20mg/m^2): 28 weeks
- Time on study with stable disease ([6]; patient with clear cell renal cancer, 80mg/m^2): 76 weeks
- Time on treatment before PD ([6]; patient with metastatic melanoma and partial response, 40mg/m^2): 159 weeks
- Best tumor response ([6]; patient with metastatic melanoma, 40mg/m^2): partial response
- Patients with progressive disease (PD) ([6]; twenty patients evaluable, all dose levels): Nine
- IC50 [7]: 63 nM
